Experimental data as given in ChEMBL document CHEMBL1137651 (Antimicrob Agents Chemother, 2007).
In brackets after ≈: the same amount, converted by molar mass. Activity calls are given as the source filed them. The rule behind the calls is not given here.

Columns and labels:
[1] = AUC (0 to 168 hrs) in Mycobacterium tuberculosis H37Rv ATCC 2517-infected hollow fiber system based in vitro pharmacokinetic-pharmacodynamic tuberculosis model administered at dose simulating 4200 mg once weekly schedule; type: ADME; set-up: time < 168 hr, dose 4200 mg
How it was run: (§1)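 Samples were cleaned up by solid-phase extraction and quantified by LC-MS (C18 column, 25 mM ammonium acetate/acetonitrile 58:42).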

[2] = AUC in Mycobacterium tuberculosis H37Rv ATCC 2517-infected hollow fiber system based in vitro pharmacokinetic-pharmacodynamic tuberculosis model at 2 mg/L for 7 hrs; type: ADME
[3] = tested on: Mycobacterium tuberculosis; experiment: Antimycobacterial activity against drug-sensitive Mycobacterium tuberculosis H37Rv ATCC 2517-infected hollow fiber system based in vitro pharmacokinetic-pharmacodynamic tuberculosis model assessed as rate constant for maximal bacterial growth; type: functional
[4] = tested on: Homo sapiens; experiment: fAUC (0 to 168 hrs) in Mycobacterium tuberculosis H37Rv ATCC 2517-infected patient serum at 2100 mg, po administered twice a week; type: ADME, organism-based; conditions: in vivo
[5] = tested on: Mycobacterium tuberculosis; experiment: Antimycobacterial activity against drug-sensitive Mycobacterium tuberculosis H37Rv ATCC 2517-infected hollow fiber system based in vitro pharmacokinetic-pharmacodynamic tuberculosis model assessed as sigmoidicity constant for microbial killing; type: functional
[6] = tested on: Mycobacterium tuberculosis; experiment: Antimycobacterial activity against drug-sensitive Mycobacterium tuberculosis H37Rv ATCC 2517-infected hollow fiber system based in vitro pharmacokinetic-pharmacodynamic tuberculosis model assessed as concentration needed to achieve 50% effect on maximal growth rate; type: functional
[7] = tested on: Mycobacterium tuberculosis; experiment: Antimycobacterial activity against Mycobacterium tuberculosis H37Rv ATCC 2517 infected in hollow fiber system based in vitro pharmacokinetic-pharmacodynamic tuberculosis model assessed as microbial killing administered at simulated dose of 600 mg/day for 7 days; type: functional
How it was run: (§2)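 Hollow-fiber model at 37°C with 5% CO2. […] Schedules were daily for 7 days, twice weekly (day 0 and 3.5) or once weekly, plus an untreated control. Peripheral samples were taken daily for 7 days, saline-washed twice and plated on 7H10 agar; kill is relative to baseline.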

[8] = tested on: Homo sapiens; experiment: fCmax in Mycobacterium tuberculosis H37Rv ATCC 2517-infected patient serum at 4200 mg, po administered once a week; type: ADME, organism-based; conditions: in vivo
[9] = tested on: Mycobacterium tuberculosis; experiment: Drug uptake in Mycobacterium tuberculosis H37Rv ATCC 2517-infected hollow fiber system based in vitro pharmacokinetic-pharmacodynamic tuberculosis model; type: ADME, organism-based
How it was run: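 Log-phase culture was adjusted to 10^6 CFU/ml in 7H9 broth held at 37°C or 0°C, then given 0, 2, 7 or 14 mg/liter drug. Samples taken at 0, 5, 15, 30 and 60 min were spun through silicone oil, and drug in the pellet was measured by LC-MS. Values at 0°C (cell-wall binding) were subtracted from those at 37°C. Cell volume was estimated from protein by BCA. Run in triplicate.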

[10] = tested on: Homo sapiens; experiment: fAUC (0 to 168 hrs) in Mycobacterium tuberculosis H37Rv ATCC 2517-infected patient serum at 4200 mg, po administered once a week; type: ADME, organism-based; conditions: in vivo
[11] = tested on: Mycobacterium tuberculosis; experiment: Antimycobacterial activity against drug-sensitive Mycobacterium tuberculosis H37Rv ATCC 2517-infected hollow fiber system based in vitro pharmacokinetic-pharmacodynamic tuberculosis model assessed as rate constant for maximal bacterial kill; type: functional
[12] = tested on: Homo sapiens; experiment: fCmax in Mycobacterium tuberculosis H37Rv ATCC 2517-infected patient serum at 600 mg/day, po; type: ADME, organism-based
[13] = tested on: Homo sapiens; experiment: fAUC (0 to infinity) in Mycobacterium tuberculosis H37Rv ATCC 2517-infected patient serum at 600 mg/day, po; type: ADME, organism-based
[14] = tested on: Mycobacterium tuberculosis; experiment: Post antibiotic effect against Mycobacterium tuberculosis H37Rv ATCC 2517 infected hollow fiber system based in vitro pharmacokinetic-pharmacodynamic tuberculosis model at 2 mg/L administered for 7 hrs; type: functional
How it was run: (§3)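 Broth cultures grown 4 days were exposed at 10^6 CFU/ml to the stated concentration and duration. They were then washed twice by centrifugation (2,000 x g, 10 min) and resuspended in fresh broth, shaken at 37°C in 5% CO2, and sampled every other day for agar counts. PAE equals the time for exposed cultures to grow 1 log10 CFU/ml minus that for controls. The study was performed twice.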

[15] = AUC (0 to 168 hrs) in Mycobacterium tuberculosis H37Rv ATCC 2517-infected patient serum at 600 mg/day, po; type: ADME, organism-based, Plasma; set-up: time < 168 hr, dose 600 mg/day, route oral; conditions: human
[16] = AUC (0 to 168 hrs) in Mycobacterium tuberculosis H37Rv ATCC 2517-infected hollow fiber system based in vitro pharmacokinetic-pharmacodynamic tuberculosis model; type: ADME; set-up: time < 168 hr; how it was run: as §1
[17] = Clearance in Mycobacterium tuberculosis H37Rv ATCC 2517-infected hollow fiber system based in vitro pharmacokinetic-pharmacodynamic tuberculosis model; type: ADME, organism-based
[18] = tested on: Mycobacterium tuberculosis; experiment: Post antibiotic effect against Mycobacterium tuberculosis H37Rv ATCC 2517 infected hollow fiber system based in vitro pharmacokinetic-pharmacodynamic tuberculosis model at 14 mg/L administered for 0.5 hrs; type: functional; how it was run: as §3
[19] = tested on: Homo sapiens; experiment: fCmax in Mycobacterium tuberculosis H37Rv ATCC 2517-infected patient serum at 2100 mg, po administered twice a week; type: ADME, organism-based; conditions: in vivo
[20] = tested on: Mycobacterium tuberculosis; experiment: Antimycobacterial activity against Mycobacterium tuberculosis H37Rv ATCC 2517 infected in hollow fiber system based in vitro pharmacokinetic-pharmacodynamic tuberculosis model assessed as microbial killing administered at simulated dose of 4200 mg, po once weekly; type: functional, organism-based; how it was run: as §2
[21] = AUC in Mycobacterium tuberculosis H37Rv ATCC 2517-infected hollow fiber system based in vitro pharmacokinetic-pharmacodynamic tuberculosis model at 7 mg/L for 1 hr; type: ADME
[22] = AUC in Mycobacterium tuberculosis H37Rv ATCC 2517-infected hollow fiber system based in vitro pharmacokinetic-pharmacodynamic tuberculosis model at 7 mg/L for 2 hrs; type: ADME
[23] = tested on: Mycobacterium tuberculosis; experiment: Post antibiotic effect against Mycobacterium tuberculosis H37Rv ATCC 2517 infected hollow fiber system based in vitro pharmacokinetic-pharmacodynamic tuberculosis model at 7 mg/L administered for 1 hr; type: functional; how it was run: as §3
[24] = tested on: Mycobacterium tuberculosis; experiment: Antimycobacterial activity against drug-sensitive Mycobacterium tuberculosis H37Rv ATCC 2517-infected hollow fiber system based in vitro pharmacokinetic-pharmacodynamic tuberculosis model assessed as concentration needed to achieve 50% maximal killing rate; type: functional
[25] = tested on: Mycobacterium tuberculosis; experiment: Post antibiotic effect against Mycobacterium tuberculosis H37Rv ATCC 2517 infected hollow fiber system based in vitro pharmacokinetic-pharmacodynamic tuberculosis model at 7 mg/L administered for 2 hrs; type: functional
[26] = tested on: Mycobacterium tuberculosis; experiment: Antimycobacterial activity against Mycobacterium tuberculosis H37Rv ATCC 2517 infected in hollow fiber system based in vitro pharmacokinetic-pharmacodynamic tuberculosis model assessed as microbial killing administered at simulated dose of 2100 mg, po twice weekly; type: functional, organism-based; how it was run: as §2
[27] = tested on: Mycobacterium tuberculosis; experiment: Antimycobacterial activity against drug-sensitive Mycobacterium tuberculosis H37Rv ATCC 2517-infected hollow fiber system based in vitro pharmacokinetic-pharmacodynamic tuberculosis model assessed as sigmoidicity constant for drug effect on microbial growth; type: functional
[28] = AUC in Mycobacterium tuberculosis H37Rv ATCC 2517-infected hollow fiber system based in vitro pharmacokinetic-pharmacodynamic tuberculosis model at 14 mg/L for 0.5 hrs; type: ADME
[29] = tested on: Mycobacterium tuberculosis; experiment: microbe, parasite or virus in culture

`CO[C@H]1/C=C/O[C@@]2(C)Oc3c(C)c(O)c4c(O)c(c(/C=N/N5CCN(C)CC5)c(O)c4c3C2=O)NC(=O)/C(C)=C\C=C\[C@H](C)[C@H](O)[C@@H](C)[C@@H](O)[C@@H](C)[C@H](OC(C)=O)[C@@H]1C` [RIFAMPIN] gave an AUC(0-t) at 168 h [1] of 14000 ng·h/mL, an AUC at 7 h, 2 mg/L [2] of 14000 ng·h/mL and a Kgmax [3] of 9.756 ×10⁻³ log10CFU/ml/hr. The fAUC [4] was 112000 ng·h/mL, the Hk [5] was 1.388 and the C50g [6] was 1932 mg/L. The CFU [7] was 1.95 mL⁻¹, the fCmax [8] was 14 mg/L and the Drug uptake [9] was “Dose-dependent effect”. For the same compound, the fAUC [10] was 112000 ng·h/mL, the Kkmax [11] was 15.829 ×10⁻³ log10CFU/ml/hr and the fCmax [12] was 2 mg/L. For the same compound, the fAUC [13] was 16000 ng·h/mL, the PAE [14] was 5.2 days and the AUC at 168 h [15] was 112000 ng·h/mL. For the same compound, the AUC(0-t) at 168 h [16] was 122000 ng·h/mL, the CL [17] was 99 L/h and the PAE [18] was 19.3 days. For the same compound, the fCmax [19] was 7 mg/L, the Activity [20] was “Active” and the AUC at 1 h, 7 mg/L [21] was 7000 ng·h/mL. For the same compound, the AUC at 2 h, 7 mg/L [22] was 14000 ng·h/mL, the PAE [23] was 12 days and the C50k [24] was 7.652 mg/L. For the same compound, the PAE [25] was 12.9 days, the Activity [26] was “Active” and the Hg [27] was 0.361. It also gave an AUC at 0.5 h, 14 mg/L [28] of 7000 ng·h/mL and an MIC90 [29] of 0.125 µg/mL (≈ 0.152 µM).
